Measured values taken from ChEMBL document CHEMBL1139597, “Evaluation of 3-substituted arginine analogs as selective inhibitors of human nitric oxide synthase isozymes” (Bioorg Med Chem Lett, 2005).

Tests used:
[1] = biological target: Nitric oxide synthase, inducible (Homo sapiens, UniProt P35228); experiment: Inhibitory concentration against human inducible nitric oxide synthase expressed in Sf-9 cells
Procedure, shortened: (§1)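 Recombinant human NOS isozyme produced in Sf-9 insect cells. Enzyme activity was followed as conversion of [¹⁴C]-L-Arg to [¹⁴C]-L-Cit, and IC50 was calculated from the concentration dependence of inhibition. Inhibitors were tested up to 1 mM.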

Nitric oxide synthase 3 = biological target: T1, Nitric oxide synthase 3 (Homo sapiens, UniProt P29474); experiment: Inhibitory concentration against human endothelial nitric oxide synthase expressed in Sf-9 cells; procedure, shortened: as §1
T1 sequence (P29474 whole entry): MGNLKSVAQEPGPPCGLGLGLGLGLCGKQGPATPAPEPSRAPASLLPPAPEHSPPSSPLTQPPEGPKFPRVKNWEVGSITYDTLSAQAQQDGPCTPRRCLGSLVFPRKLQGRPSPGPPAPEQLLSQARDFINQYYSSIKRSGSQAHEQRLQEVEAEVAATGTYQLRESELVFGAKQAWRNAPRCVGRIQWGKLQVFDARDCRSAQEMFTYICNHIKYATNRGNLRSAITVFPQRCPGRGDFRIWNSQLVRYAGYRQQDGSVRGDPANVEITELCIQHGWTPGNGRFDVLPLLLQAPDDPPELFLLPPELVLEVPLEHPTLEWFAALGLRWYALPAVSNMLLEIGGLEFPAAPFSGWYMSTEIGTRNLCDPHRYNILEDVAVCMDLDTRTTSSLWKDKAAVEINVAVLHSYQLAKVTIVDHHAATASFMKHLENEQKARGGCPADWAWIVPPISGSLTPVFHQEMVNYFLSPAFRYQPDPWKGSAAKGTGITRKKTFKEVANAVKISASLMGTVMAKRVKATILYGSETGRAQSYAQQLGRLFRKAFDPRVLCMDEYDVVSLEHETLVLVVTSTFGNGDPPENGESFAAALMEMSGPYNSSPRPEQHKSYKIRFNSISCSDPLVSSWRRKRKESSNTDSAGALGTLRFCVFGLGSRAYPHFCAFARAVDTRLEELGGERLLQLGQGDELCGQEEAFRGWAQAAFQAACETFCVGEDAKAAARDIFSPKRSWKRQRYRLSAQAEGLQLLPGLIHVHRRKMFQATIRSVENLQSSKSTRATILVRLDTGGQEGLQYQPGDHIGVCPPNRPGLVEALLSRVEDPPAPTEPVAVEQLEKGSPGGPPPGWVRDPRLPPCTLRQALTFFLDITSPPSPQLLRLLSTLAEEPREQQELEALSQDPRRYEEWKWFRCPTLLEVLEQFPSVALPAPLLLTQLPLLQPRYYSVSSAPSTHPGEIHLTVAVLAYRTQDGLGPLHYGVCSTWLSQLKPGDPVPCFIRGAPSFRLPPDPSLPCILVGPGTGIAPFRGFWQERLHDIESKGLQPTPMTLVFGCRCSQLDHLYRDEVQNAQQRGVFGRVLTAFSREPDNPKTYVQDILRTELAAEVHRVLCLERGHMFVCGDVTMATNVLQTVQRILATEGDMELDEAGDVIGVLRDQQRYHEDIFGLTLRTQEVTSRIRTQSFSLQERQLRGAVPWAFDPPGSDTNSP

Nitric oxide synthase 1 = Nitric oxide synthase 1 (Homo sapiens, UniProt P29475); experiment: Inhibitory concentration against human neuronal nitric oxide synthase expressed in Sf-9 cells; procedure, shortened: as §1
Chain of Nitric oxide synthase 1 (P29475 whole entry): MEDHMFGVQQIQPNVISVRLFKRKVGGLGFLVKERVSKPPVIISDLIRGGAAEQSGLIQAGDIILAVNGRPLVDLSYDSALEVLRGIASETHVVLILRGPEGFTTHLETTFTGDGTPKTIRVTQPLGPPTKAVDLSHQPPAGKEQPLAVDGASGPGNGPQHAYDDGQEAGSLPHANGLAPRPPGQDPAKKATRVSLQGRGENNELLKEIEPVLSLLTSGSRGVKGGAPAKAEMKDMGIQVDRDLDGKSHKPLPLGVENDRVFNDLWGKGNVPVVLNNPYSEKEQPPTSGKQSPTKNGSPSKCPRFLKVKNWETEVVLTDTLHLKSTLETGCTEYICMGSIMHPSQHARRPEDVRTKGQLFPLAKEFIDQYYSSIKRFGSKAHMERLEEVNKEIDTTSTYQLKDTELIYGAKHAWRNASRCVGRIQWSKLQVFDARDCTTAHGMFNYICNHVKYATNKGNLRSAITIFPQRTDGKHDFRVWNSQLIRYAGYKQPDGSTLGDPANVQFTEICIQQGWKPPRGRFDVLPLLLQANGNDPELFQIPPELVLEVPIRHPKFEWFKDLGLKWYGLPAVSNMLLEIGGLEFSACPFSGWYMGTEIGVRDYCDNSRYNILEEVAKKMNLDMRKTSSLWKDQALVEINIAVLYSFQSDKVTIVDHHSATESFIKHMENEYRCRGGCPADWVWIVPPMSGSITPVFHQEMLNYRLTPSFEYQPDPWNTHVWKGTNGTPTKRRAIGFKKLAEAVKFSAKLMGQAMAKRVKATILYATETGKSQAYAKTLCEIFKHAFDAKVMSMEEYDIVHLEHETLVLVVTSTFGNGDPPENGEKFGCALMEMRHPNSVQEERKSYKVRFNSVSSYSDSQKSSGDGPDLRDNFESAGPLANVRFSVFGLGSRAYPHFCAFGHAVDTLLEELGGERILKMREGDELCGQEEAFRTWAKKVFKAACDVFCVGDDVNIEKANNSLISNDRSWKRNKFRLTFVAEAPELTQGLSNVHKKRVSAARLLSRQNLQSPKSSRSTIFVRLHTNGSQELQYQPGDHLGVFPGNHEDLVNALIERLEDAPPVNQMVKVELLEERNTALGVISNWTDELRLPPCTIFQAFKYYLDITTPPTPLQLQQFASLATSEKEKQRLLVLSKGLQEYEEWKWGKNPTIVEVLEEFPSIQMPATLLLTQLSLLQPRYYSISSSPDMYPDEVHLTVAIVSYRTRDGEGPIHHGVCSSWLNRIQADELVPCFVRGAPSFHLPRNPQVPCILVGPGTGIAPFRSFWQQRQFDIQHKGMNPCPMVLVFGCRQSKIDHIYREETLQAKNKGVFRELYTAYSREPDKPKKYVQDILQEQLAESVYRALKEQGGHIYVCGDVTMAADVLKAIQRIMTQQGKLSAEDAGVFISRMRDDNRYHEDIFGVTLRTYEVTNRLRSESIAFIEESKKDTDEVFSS

Chain of Nitric oxide synthase, inducible (P35228 whole entry): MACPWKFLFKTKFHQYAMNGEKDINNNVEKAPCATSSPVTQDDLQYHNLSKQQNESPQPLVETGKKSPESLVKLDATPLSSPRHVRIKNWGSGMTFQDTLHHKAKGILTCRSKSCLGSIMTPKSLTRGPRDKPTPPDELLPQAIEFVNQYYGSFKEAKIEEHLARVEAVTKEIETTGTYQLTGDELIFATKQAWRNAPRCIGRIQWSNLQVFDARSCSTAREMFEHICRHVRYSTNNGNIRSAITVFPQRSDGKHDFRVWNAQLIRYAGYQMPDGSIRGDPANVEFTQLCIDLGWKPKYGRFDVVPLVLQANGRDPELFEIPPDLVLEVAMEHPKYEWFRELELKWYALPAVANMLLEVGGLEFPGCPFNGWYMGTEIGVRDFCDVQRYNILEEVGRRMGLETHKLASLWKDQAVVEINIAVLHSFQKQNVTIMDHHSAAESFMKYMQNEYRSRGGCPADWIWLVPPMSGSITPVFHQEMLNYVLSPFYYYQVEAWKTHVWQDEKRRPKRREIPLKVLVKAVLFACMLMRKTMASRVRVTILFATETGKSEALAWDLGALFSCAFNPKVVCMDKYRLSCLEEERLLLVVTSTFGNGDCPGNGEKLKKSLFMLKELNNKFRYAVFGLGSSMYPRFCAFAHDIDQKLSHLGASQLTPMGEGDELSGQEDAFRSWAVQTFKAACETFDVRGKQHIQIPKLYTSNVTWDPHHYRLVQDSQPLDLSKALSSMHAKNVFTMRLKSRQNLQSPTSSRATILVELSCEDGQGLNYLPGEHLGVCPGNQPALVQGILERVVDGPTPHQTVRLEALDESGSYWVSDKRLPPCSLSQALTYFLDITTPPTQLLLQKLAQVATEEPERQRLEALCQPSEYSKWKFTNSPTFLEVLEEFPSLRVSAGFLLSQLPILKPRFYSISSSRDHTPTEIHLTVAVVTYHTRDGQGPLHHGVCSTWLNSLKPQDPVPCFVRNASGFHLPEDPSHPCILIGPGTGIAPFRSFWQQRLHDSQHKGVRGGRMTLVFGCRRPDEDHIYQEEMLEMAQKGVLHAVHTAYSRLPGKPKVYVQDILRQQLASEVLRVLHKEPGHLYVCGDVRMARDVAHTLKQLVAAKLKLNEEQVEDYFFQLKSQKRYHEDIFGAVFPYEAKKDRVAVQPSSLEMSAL

SMILES	IC50 [1] [µM]	IC50 (Nitric oxide synthase 3) [µM]	IC50 (Nitric oxide synthase 1) [µM]
CSC(=N)NCCC[C@H](N)C(=O)N[C@@H](Cc1ccccc1)C(=O)O	3.9	> 1000	36
CCC[C@@H](CCN=C(N)SC)[C@H](N)C(=O)O	370	> 1000	500
CC(=N)NCC[C@@H](C)[C@H](N)C(=O)O	> 1000	> 1000	> 1000
CC(=N)NCCC[C@H](N)C(=O)O [L-NIO]	4	6	–
